Compounds with a hit are over-represented: about 2.2% of the library has one in this group of screens.
Neddylation inh – cullin neddylation inhibition; P61081+Q13564; TR-FRET cullin neddylation, biochemical; inhibition, % at 25 µM; 360,000 tested, 0.58% active; in the data active = inhibition above about 36%
PfG6PD inh – PfG6PD (Plasmodium falciparum) enzyme inhibition. PfGluPho enzyme, NADPH resazurin-diaphorase fluorescence. inhibition, % at 20 µM. 350,000 tested, 0.78% active;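 active = inhibition reaching at least a set limit at 20 µM in the primary screen, cut at about 59% in these data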
HKDC1 inhibitor – inhibitors of human hexokinase HKDC1; Q2TB90; 340,000 tested, 0.16% active; AID 493160; inhibition, % at 20 µM; recombinant HKDC1, G6PDH/diaphorase resazurin coupled fluorescence;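 active = inhibition above about 35% when tested at 20 µM, limit read from the data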
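Material: recombinant HKDC1 hexokinase; Amount: HKDC1 at 5 µg/mL; Medium: Tris pH 8.0 buffer with MgCl2, Tween-20, BSA, BME; Schedule: 90 min reaction incubation at room temperature, dark; Technique: coupled resazurin fluorescence, excitation 525 nm, emission 613 nm.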
PfM18AAP inh-1 – blocks P. falciparum M18 aspartyl aminopeptidase | recombinant PfM18AAP, H-Glu-NHMec fluorogenic cleavage | inhibition, % at 7.35 µM | 290,000 tested, 1.2% active;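 active = inhibition above the campaign mean inhibition over all tested compounds plus 3 SD, cut at about 28% in these data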
PfM18AAP inh-2 – confirmation of Plasmodium falciparum M18 aspartyl aminopeptidase inhibitors; shares compounds with PfM18AAP inh-1; recombinant PfM18AAP, H-Glu-NHMec fluorogenic cleavage; inhibition, % at 7.35 µM; 2,400 tested, 28% active;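 active = mean inhibition over replicate wells above the hit cutoff set for the earlier primary screen, cut at about 29% in these data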
CTSL1 counter – Cathepsin L (human) inhibition, confirmation; AID 2178; inhibition, % at 5.96 µM; shares compounds with PfM18AAP inh-1; 2,400 tested, under 10 active; purified cathepsin L1, Z-Leu-Arg-MCA fluorescence;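 active = average inhibition across replicates above the hit cutoff set in the earlier primary screen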
Target sequence (P07711 whole entry, looked up): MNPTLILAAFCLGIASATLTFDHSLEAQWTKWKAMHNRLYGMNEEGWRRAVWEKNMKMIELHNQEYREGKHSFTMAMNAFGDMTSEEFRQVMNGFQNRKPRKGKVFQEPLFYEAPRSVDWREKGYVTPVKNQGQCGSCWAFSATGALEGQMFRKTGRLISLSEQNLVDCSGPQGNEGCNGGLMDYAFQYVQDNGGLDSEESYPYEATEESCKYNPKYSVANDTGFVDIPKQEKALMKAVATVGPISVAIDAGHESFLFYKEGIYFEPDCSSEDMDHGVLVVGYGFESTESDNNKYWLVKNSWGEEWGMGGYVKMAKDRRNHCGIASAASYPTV
HKDC1 act conf – confirmation of human HKDC1 activators. shares compounds with HKDC1 inhibitor. recombinant HKDC1, G6PDH/diaphorase resazurin fluorescence; stronger effect = lower value. inhibition, % at 20 µM. 740 tested, 14% active;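 active = inhibition at or below a set negative limit, negative inhibition meaning the enzyme was activated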
PfGluPho conf – confirmation of Plasmodium falciparum G6PD inhibitors. shares compounds with PfG6PD inh. recombinant PfGluPho, NADPH-diaphorase-resazurin fluorescence. inhibition, % at 20 µM. 2,400 tested, 34% active. AID 504753;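 active = inhibition of at least 50% at 20 µM in any single replicate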
Diaphorase 10uM – inhibits diaphorase or oxidizes, flagging false PfG6PD hits. shares compounds with PfG6PD inh. diaphorase-coupled resazurin reduction, fluorescence, NADPH 10 uM. inhibition, % at 20 µM. 820 tested, 39% active. AID 504862;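 active = average inhibition reaching 50% or more with the compound at 20 µM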;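 note: resorufin red fluorescence formed as diaphorase reduces resazurin using NADPH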
Diaph ctr 30uM – counter-screen for P. falciparum G6PD inhibitors: diaphorase inhibitors, oxidizers. shares compounds with PfG6PD inh. Diaphorase/resazurin coupled assay, resorufin fluorescence, 30 uM NADPH. AID 504863. 820 tested, 29% active. inhibition, % at 20 µM;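 active = inhibition averaging 50% or more, tested at 20 µM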
Hits are given with their value; 0 = inactive; - = no result given.

SMILES | Neddylation inh | PfG6PD inh | HKDC1 inhibitor | PfM18AAP inh-1 | PfM18AAP inh-2 | CTSL1 counter | others
COC(=O)C1C2CC[C@@H](CC1OC(=O)c1ccccc1)N2 (stereo not given in full) | 0 | 0 | 0 | - | - | -
O=C(O)C1C2CCC(O2)C1C(=O)Nc1cccc(Br)c1 (stereo not given) | 0 | 0 | 0 | 0 | - | -
S=P(Nn1cnnc1)(c1ccccc1)c1ccccc1 | 0 | 0 | 0 | 44 | 49 | 0
CN(C)c1ccc(/C=C/c2cc[n+](C)c3ccccc23)cc1 | 0 | 0 | 0 | 0 | - | -
O=C1NC(=S)NC(=O)C1=Cc1cccn1-c1ccc(O)cc1 | 0 | 0 | 0 | 34 | 57 | 0
CN1C[C@H](CO)C=C2c3cccc4[nH]cc(c34)C[C@H]21 | - | 0 | 0 | 0 | - | -
Cc1ccc2c(c1)C(c1ccccc1)=NCC(=O)N2C | 0 | 0 | 0 | - | - | -
Cc1cc(C(=O)N2CCC3(CC2)OCCO3)no1 | 0 | 0 | 0 | 0 | - | -
O=c1[nH]c(=S)[nH]c(O)c1/C=C1/C=c2ccccc2=N1 | 0 | 0 | 0 | 44 | 59 | 0
O=C1/C(=C/c2ccc3c(c2)OCO3)N2CCC1CC2 | 0 | 0 | 0 | 0 | - | -
O=C1NC(=O)N(c2ccc3c(c2)OCO3)C(=O)/C1=C\c1ccsc1 | 0 | 0 | 0 | 33 | 0 | 0
O=C1/C(=C\c2cc3c(cc2Br)OCO3)N2CCC1CC2 | 0 | 0 | 0 | 37 | 0 | 0
CC[n+]1c(/C=C/N(C)c2ccccc2)sc2ccc(Cl)cc21 | 0 | 0 | 0 | 36 | 0 | 0
CC(=O)OC1N=C(c2ccccc2)c2cc(Br)ccc2NC1=O (stereo not given) | 0 | 0 | 0 | 0 | - | -
O=c1[nH]c(=O)n(-c2cccc(F)c2)c(O)c1/C=C1\C=Nc2ccccc21 | 0 | 0 | 0 | 34 | 45 | 0
N/C(=N\[N+](=O)[O-])N1CCN(C(=O)c2ccccn2)CC1 | 0 | 0 | 0 | 0 | - | -
CC1=C(C(=O)O)N2C(=O)C(NC(=O)Cc3ccccc3)C2SC1 (stereo not given) | 0 | 0 | 0 | 48 | 0 | 0
Nc1c(Br)cc2c3c(cccc13)-c1ccccc1-2 | - | 125 | 70 | - | - | - | HKDC1 act conf=0
CCOP(=S)(OCC)Oc1ccc2c(C)c(Cl)c(=O)oc2c1 | 0 | 0 | 0 | - | - | -
C=CCN1CCc2cccc3c2[C@H]1Cc1ccc(O)c(O)c1-3 | 0 | 81 | 0 | 62 | 56 | 0 | PfGluPho conf=84;Diaphorase 10uM=0;Diaph ctr 30uM=0
CC(C(=O)c1ccc(Cl)cc1Cl)n1cncn1 (stereo not given) | 0 | 0 | 0 | 65 | 54 | 0
CC[C@H](C)/C=C(C)/C=C/C1=CC2=C(Cl)C(=O)[C@](C)(OC(C)=O)C(=O)C2=CO1 | 0 | 0 | 59 | - | - | - | HKDC1 act conf=0
CC(=O)O[C@H]1CC[C@@]2(C)[C@H](C1)C(=O)C[C@H]1[C@@H]3CC[C@@H]4[C@@H](CN5C[C@@H](C)CC[C@H]5[C@@]4(C)O)[C@@H]3C[C@@H]12 | 0 | 0 | 0 | 0 | - | -
CC(=NNC(=S)N1CC2CCC(CC2)C1)c1nccs1 | 0 | 0 | 0 | - | - | - | HKDC1 act conf=-42
O=C(O)c1ccc(-n2c(O)c(/C=C3\C=Nc4ccccc43)c(=O)[nH]c2=O)cc1 | 0 | 0 | 0 | 48 | 53 | 0
SMILES | Neddylation inh | PfG6PD inh | HKDC1 inhibitor | PfM18AAP inh-1 | PfM18AAP inh-2 | CTSL1 counter | others
CCCCCCC(=O)N/N=C/c1c(O)n(C(C)CC)c(=S)[nH]c1=O (stereo not given) | 0 | 0 | 0 | 0 | - | -
CC12CCC(=O)C=C1CC(N1CC1)C1C2CCC2(C)C(O)CCC12 (stereo not given) | 0 | 0 | 0 | - | - | -
NC(Cc1nc2ccccc2[nH]1)c1ccc(Cl)cc1 (stereo not given) | 0 | 0 | 0 | 0 | - | -
COC(=O)C1=C(c2ccc(OC)c(OC)c2)C[C@@H]2CC[C@H]1N2C(=O)N1CCc2cc(OC)c(OC)cc2C1 | 0 | 0 | 0 | - | - | -
CCN(CC)c1ccc(N=Cc2c(O)[nH]c(=O)[nH]c2=O)cc1 | 0 | 0 | 0 | 44 | 0 | 0
Brc1ccc(C2N3CCCN23)cc1 (stereo not given) | 0 | 0 | 0 | 0 | - | - | HKDC1 act conf=0
Cc1cc(/C=C2\C(=O)NC(=O)N(c3ccc(Br)cc3)C2=O)c(C)n1-c1cc(C(=O)O)cc(C(=O)O)c1 | 0 | 0 | 0 | 35 | 0 | 0
c1ccc2c(c1)-c1cccc3cccc-2c13 | 0 | 0 | 0 | - | - | -
COCCNC(=O)CN1C(=O)CN=C(c2ccccc2)c2ccccc21 | 0 | 0 | 0 | 0 | - | -
O=C1NC(=O)N(Cc2ccco2)C(=O)/C1=C/c1ccc(-c2cccc([N+](=O)[O-])c2)o1 | 0 | 90 | 37 | 34 | 0 | 0
Oc1ccc(/C=N/NP(=S)(c2ccccc2)c2ccccc2)cc1O | 0 | 0 | 0 | 38 | 0 | 0
Cc1ccc(-n2nc(C)c3c2NC(=O)CSC3c2ccc3c(c2)OCO3)cc1 (stereo not given) | 0 | 0 | 0 | 35 | 0 | 0
Oc1ccc(/C=N/NP(=S)(c2ccccc2)c2ccccc2)c(O)c1O | 0 | 0 | 0 | 33 | 0 | 0
O=C1NC(=S)NC(=O)C1=Cc1ccc2c(c1)CCN2CCCCl | 0 | 0 | 59 | 0 | - | - | HKDC1 act conf=0
O=C(OCC(=O)c1ccc([N+](=O)[O-])cc1)/C(=C\c1ccc(Cl)cc1)NC(=O)c1ccccc1 | 0 | 0 | 0 | 40 | 0 | 0 | PfGluPho conf=69;Diaphorase 10uM=0;Diaph ctr 30uM=0
CC1=C[C@@H]2c3cccc4[nH]cc(c34)C[C@H]2N(C)C1 | 0 | 59 | 0 | 48 | 0 | 0 | PfGluPho conf=0
Cc1noc(C)c1COc1ccc(C(=O)NCC2(N(C)C)CCCCC2)cc1 | 0 | 0 | - | - | - | -
CN(C)c1nc(-c2ccccc2)[n+](C)s1 | 0 | 0 | 0 | 0 | - | -
CSc1nnc(OC(=O)N(C)C)n1-c1ccc(Cl)cc1 | 0 | 0 | 0 | 0 | - | -
COC(=O)C1=C(c2cccc(C#N)c2)C[C@@H]2CC[C@H]1N2C(=O)NC1Cc2ccccc2C1 | 0 | 0 | 0 | - | - | -
CC(C)(C)C(=O)Cn1c(NCCCl)nc2ccccc21 | 0 | 0 | 0 | 0 | - | -
Clc1cccc(NC2=NCCS2)c1 | 0 | 0 | - | - | - | -
CCn1cc(C=C2C(=O)NC(=O)NC2=O)c2ccccc21 | 0 | 0 | 0 | 42 | 38 | 0
COC(=O)Cn1cc(C=C2C(=O)NC(=O)NC2=O)c2ccccc21 | 0 | 0 | 0 | 49 | 30 | 0
COOCC1(C(=O)OC)C[C@H](c2ccc(OC)cc2)N(Cc2ccccc2OC)[C@@H]1c1ccccc1C (stereo not given in full) | 0 | - | - | - | - | -
COc1ccc(C2SCC(=O)Nc3c2c(C)nn3-c2ccccc2)cc1 (stereo not given) | 0 | 0 | 0 | 0 | - | -
O=c1[nH]c(Cl)ccc1CN1CCOCC1 | 0 | 0 | 0 | - | - | -
